Results on three compounds are retold here after PMC3437501 (European Journal of Pain (London, England), 2011).

“Also recorded” adds a separate entry of the source. Marks after values point to notes of the source that are not given here. Bounds are passed on as bounds.

The nature of series [1]: Post-operative consumption of intrathecal bupivacaine and piritramide. It counts as in vivo, human. The essentials:
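After spinal bupivacaine 0.5% via lumbar intrathecal catheter, 0.01% bupivacaine infused intrathecally at 4–6 mL/h plus patient-controlled boluses up to 1 mL every 10 min, 4-h lockout 40 mL. Breakthrough pain: piritramide i.v. up to 5 mg (s.c. up to 15 mg). Total consumption, requests, delivered boluses and request times recorded. Patient lacking catheter excluded.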

The nature of series [2]: Safety: adverse events and blood loss during surgery. It counts as in vivo, human.
Series [3] can be described thus: Patient ratings of post-operative pain, satisfaction and sleep disturbance. The settings on record: first 24 h; interaction p = 0.036. It is filed as in vivo, human. The essentials: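 Patients dosed orally with 120 mg test compound or placebo on surgery day and next day, double-blind. Global pain and operated-hip pain at rest and passive movement rated on 11-point scale (0 = no pain, 10 = worst) at 4, 8, 12, 24, 26, 32, 48 h. Satisfaction with analgesia on numeric rating scale; sleep disturbance (0–10) at 24, 48, 72 h.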

Series [4] is described as follows: Pharmacokinetics of etoricoxib in plasma, CSF and tissue exudate. It is filed as in vivo, human. The settings on record: for Cmax / Tmax / Kp: human, 120 mg; for Kp: CSF/plasma. The gist of the method:
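Six hip-arthroplasty patients given oral 120 mg at 6:30 a.m. on surgery day and 24 h later. Blood and intrathecal-catheter CSF sampled predose and 1.5–48 h, first 1 mL CSF discarded; drain exudate collected hourly windows. LC-MS/MS with phenazone internal standard, LOQ 0.2 ng/mL, validated 0.2–200 ng/mL. AUC0–24 h by linear trapezoidal method; CSF/plasma ratio from AUCs, maximal ratio from individual concentrations.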

Another series concerns interleukin 6 (IL6). Put plainly: Interleukin 6 in plasma, CSF and tissue exudate. It is filed as in vivo, human. The essentials: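 Osteoarthritis patients (59–77 y) undergoing hip arthroplasty under spinal bupivacaine, given oral test compound 120 mg or placebo at 6:30 a.m. on surgery day and next day. Plasma and CSF sampled predose and 1.5–48 h; drain exudate collected over 60 min before 4–48 h, centrifuged, frozen −30 °C. IL6 by ELISA (LOQ 7.8 pg/mL); partial AUCs by linear trapezoidal rule.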

For series [5] the following is noted: cited from earlier work.
The subject of the next series is prostaglandin E2 (PGE2). Put plainly: Prostaglandin E2 in tissue exudate, plasma and CSF. It counts as in vivo, human. The essentials: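 Hip-arthroplasty patients dosed orally with 120 mg test compound or placebo on surgery day and next day. Drain exudate collected over 60 min before 4, 8, 12, 24, 26, 32, 48 h, centrifuged, supernatant frozen −30 °C. PGE2 in exudate and plasma by ELISA (LOQ 15 pg/mL). CSF PGE2 by solid-phase extraction LC-MS/MS with prostaglandin D2-d4 (LOQ 25–200 pg/mL). Partial AUCs by trapezoidal rule.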

For series [6] the following is noted: same dose; ref Fletcher et al., [1995]; cited from earlier work.
[7] abbreviates: tissue exudate, 12–24 h, mean, n = 6.
[8] abbreviates: tissue exudate, 24–36 h, mean, n = 6.
The mark [9] stands for this setting: tissue exudate, 36–47 h, mean, n = 6.

With `Cc1ccc(-c2ncc(Cl)cc2-c2ccc(S(C)(=O)=O)cc2)cn1` [Etoricoxib, etoricoxib], the “Demand for piritramide versus placebo” value in series [1] (2 to 48 h, main effect treatment p = 0.003) is recorded as “significantly higher in the placebo group”. In addition, the “On request local anaesthetic administration versus placebo” value in series [1] (only during the first 12 h post-operatively, main effect treatment p = 0.052) is listed as “higher in the placebo group”. Besides, in series [2] (120 mg 2 h before surgery, mean (SD), n = 6), the “Intra-OP BL (blood loss during surgery)” value was 383 (98) mL. Moreover, the Unwanted drug effects entry in series [2] (either treatment group) is listed as “not seen”. Further, in series [3], the “Post-operative analgesic satisfaction versus placebo” value was “significantly higher”. Also, the maximum concentration (Cmax) (usually the peak of the concentration-time curve) in series [4] (CSF, po) was 160 ng/mL; in series [4] (plasma, po), 1880 ng/mL. Moreover, the Tmax (as a rule, the time from dosing to the highest level) in series [4] (CSF, po) is 1.5 h; in series [4] (oral) it was below 2 h; in series [4] (plasma, po) it was 1.5 h. In addition, the Kp – broadly, tissue or fluid exposure divided by exposure in the circulation – was 0.041 in series [4] (oral, CSF/plasma ratio AUC 0–24 h, individual ratios, mean (range)) and 0.122 in series [4] (oral, Maximal CSF/plasma conc. ratio, individual maximal concentration ratio, mean (SD)). The “CSF/plasma ratio AUC 0–48 h” value in series [4] (individual ratios, mean (range), subgroup n = 5) is listed as 4.7 (2.8–8.1) ^b %. The “tmax for CSF/plasma conc. ratio” value in series [4] (median (range)) is recorded as 1.75 (1.5–32) h. The “IL6 cerebrospinal fluid (w/o R111) AUC (1.5–12 h)” value with interleukin 6 (IL6) (CSF, 1.5–12 h, mean, n = 6) worked out at 340 pg·h/mL. Besides, in the series with interleukin 6 (IL6) (CSF, 12–24 h, mean, n = 6), the “IL6 cerebrospinal fluid (w/o R111) AUC (12–24 h)” value was 660 pg·h/mL. Also, the “IL6 cerebrospinal fluid (w/o R111) AUC (24–36 h)” value with interleukin 6 (IL6) (CSF, 24–36 h, mean, n = 5) was found to be 575 pg·h/mL. Moreover, the “IL6 cerebrospinal fluid (w/o R111) AUC (36–48 h)” value with interleukin 6 (IL6) (CSF, 36–48 h, mean, n = 5) was determined as 436 pg·h/mL. For the same compound, the “IL6 plasma AUC (1.5–12 h)” value in the series with interleukin 6 (IL6) (plasma, 1.5–12 h, mean, n = 6) was determined as 435 pg·h/mL. For the same compound, in the series with interleukin 6 (IL6) (plasma, 12–24 h, mean, n = 6), the “IL6 plasma AUC (12–24 h)” value amounted to 596 pg·h/mL. The “IL6 plasma AUC (24–36 h)” value in the series on interleukin 6 (IL6) (plasma, 24–36 h, mean, n = 6) was found to be 598 pg·h/mL. Further, in the series with interleukin 6 (IL6) (plasma, 36–48 h, mean, n = 6), the “IL6 plasma AUC (36–48 h)” value stood at 409 pg·h/mL. For the same compound, the “Time until plasma IL6 returned to preoperative levels” value in the series on interleukin 6 (IL6) (plasma, time after surgery) is at most 20 h. Further, in the series on interleukin 6 (IL6) (tissue exudate, 4–12 h, mean, n = 6), the “IL6 tissue exudate AUC (4–12 h)” value was found to be 479 ng·h/mL. Also, the “IL6 tissue exudate AUC (12–24 h)” value in the series on interleukin 6 (IL6) (setting [7]) is 1606 ng·h/mL. Besides, the “IL6 tissue exudate AUC (24–36 h)” value with interleukin 6 (IL6) (setting [8]) was 1200 ng·h/mL. Besides, in the series on interleukin 6 (IL6) (setting [9]), the “IL6 tissue exudate AUC (36–47 h)” value is 861 ng·h/mL. The “Absorption, bioavailability and elimination” value in series [5] (ref Agrawal et al., [2003]) is “fast absorption, high bioavailability and slow elimination”. Moreover, the “Concentrations of PGE2 in plasma and CSF” value with prostaglandin E2 (PGE2) (plasma and CSF, both groups, differences not significant) is given as “near or below the LOQ”. Besides, the “PGE2 production in the surgical wound” value in the series with prostaglandin E2 (PGE2) (preoperative administration) is recorded as “complete blockade”. Moreover, the “PGE2 tissue exudate AUC (4–12 h)” value in the series with prostaglandin E2 (PGE2) (tissue exudate (hip drain), 4–12 h, mean, n = 6) came to 40 ng·h/mL. The “PGE2 tissue exudate AUC (12–24 h)” value in the series on prostaglandin E2 (PGE2) (setting [7]) was determined as 48 ng·h/mL. The “PGE2 tissue exudate AUC (24–36 h)” value in the series on prostaglandin E2 (PGE2) (setting [8]) was determined as 29 ng·h/mL. Also, in the series on prostaglandin E2 (PGE2) (setting [9]), the “PGE2 tissue exudate AUC (36–47 h)” value was determined as 16 ng·h/mL. In addition, in the series with prostaglandin E2 (PGE2) (wound fluid, versus fast increase in placebo group, treatment p = 0.014), the “PGE2 concentration in wound fluid” value is recorded as “remained low throughout”.

As to `Cc1ccc(-c2cc(C(F)(F)F)nn2-c2ccc(S(N)(=O)=O)cc2)cc1` [celecoxib], in series [5] (oral, ref Brune et al., [2010]), the Absorption / bioavailability result was “absorbed slowly and to show variable (low) bioavailability; also recorded: slow and incomplete absorption”.

As to `O=C(c1ccccc1)c1ccc2n1CCC2C(=O)O` (stereo not shown) [ketorolac], the “Pain relief with preoperative versus post-operative administration” value in series [6] is listed as “significantly superior with preoperative administration”.
